TRPC6 inhibitor: inhibitors of mouse TRPC6 channel; Q61143; HEK293-TRPC6, membrane potential dye, ACh-evoked depolarization; stronger effect = lower value; B-score at 10 µM; hit rate 1.1% among 310,000;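 active = B-score under library mean minus 3 SD, initial fluorescence not abnormally high, positive integrated signal ratio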;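 also: B-score derived from integrated fluorescence ratio over the kinetic read; more negative B-score means stronger inhibition of depolarization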
TRPC4 inh: blocks the mouse TRPC4 cation channel. Q9QUQ5. HEK293 TRPC4beta/mu-opioid, DAMGO-evoked Fluo4 calcium flux; stronger effect = lower value. B-score at 10 µM. hit rate 0.39% among 300,000;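 active = B-score over 3 SD under the library average, no early fluorescence shift, positive overall ratio signal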
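Material: HEK293 cells with stable TRPC4beta plus mu-opioid receptor expression; probe or stimulus: DAMGO in two steps, submaximal then maximal; technique: Fluo4 calcium fluorescence by kinetic imaging, 5 s 1 Hz baseline; measure: integrated fluorescence ratio relative to baseline, converted to per-well B score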
TRPC4 potent: allosteric potentiators of mouse TRPC4 channel; B-score at 10 µM; AID 2227; hit rate 0.42% among 310,000; HEK293 TRPC4beta/mu-opioid, DAMGO EC20, Fluo-4 Ca2+ flux; stronger effect = higher value;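 active = B-score of calcium response area above 5 SD of library B-scores, with initial fluorescence ratio within 5 SD of library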;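 also: B-score of integrated fluorescence ratio over time as area under calcium response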
TRPC6 activator: activators of mouse TRPC6 channel | B-score at 10 µM | hit rate 0.13% among 310,000 | HEK293-TRPC6 membrane potential dye fluorescence; stronger effect = higher value | Q61143;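 active = B-score of the integrated fluorescence ratio above library mean plus 3 SD, and starting fluorescence ratio within library mean plus 5 SD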;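 also: higher score means more depolarization so channel activation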
Kir21 block: blocks the mouse Kir2.1 inward-rectifier potassium channel; AID 1672; HEK293-Kir2.1, FluxOR thallium flux fluorescence; stronger effect = lower value; B-score at 10 µM; hit rate 0.85% among 310,000; P35561;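 active = fluorescence ratio B-score at or below minus 3 SD of library scores, with starting-brightness B-score within 2 SD, cut at about -4.2 in these data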;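 also: channel flux triggered by added potassium and thallium sulfate stimulus; B-score of peak minus minimum fluorescence over baseline after thallium stimulus; more negative B-score means stronger Kir2.1 block with less thallium influx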
Target sequence (P35561 whole entry, looked up): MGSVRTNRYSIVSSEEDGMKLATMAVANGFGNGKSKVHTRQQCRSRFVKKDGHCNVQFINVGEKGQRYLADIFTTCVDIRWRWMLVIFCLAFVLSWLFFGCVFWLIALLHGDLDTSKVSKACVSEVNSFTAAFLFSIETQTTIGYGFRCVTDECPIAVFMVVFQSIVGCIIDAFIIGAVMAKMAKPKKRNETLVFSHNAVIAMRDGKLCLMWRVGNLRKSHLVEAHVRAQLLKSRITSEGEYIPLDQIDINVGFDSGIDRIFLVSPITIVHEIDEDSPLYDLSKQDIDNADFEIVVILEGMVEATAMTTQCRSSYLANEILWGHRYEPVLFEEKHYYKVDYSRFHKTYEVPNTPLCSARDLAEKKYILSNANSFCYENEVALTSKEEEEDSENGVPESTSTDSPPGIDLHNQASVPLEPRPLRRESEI
TRPC4 act: activators of mouse TRPC4 channel; hit rate 0.49% among 310,000; HEK293 TRPC4beta/mu-opioid, Fluo4 calcium fluorescence; stronger effect = higher value; B-score at 10 µM; Q9QUQ5; AID 2237;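 active = B-score above 5 SD of library B-scores, and initial fluorescence ratio not above library mean plus 5 SD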;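 also: positive B-score marks a calcium rise read as TRPC4 activation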
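System – HEK293 cells stably co-expressing mouse TRPC4beta and mu-opioid receptor · Signal – Fluo4 calcium-sensitive dye fluorescence, kinetic, 1 Hz baseline · Benchmarks – buffer (low) and maximal DAMGO (high) · Read-out – B score of integrated fluorescence ratio per well · Incubation – dye loading 45 min room temperature, 110 s kinetic read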
TRPC4 spec 2: second selectivity test of TRPC6 inhibitors: effect on mouse TRPC4. HEK293 TRPC4/MOR, membrane potential dye fluorescence; channel activated by saturating DAMGO dose. inhibition, % at 10 µM. shares compounds with TRPC6 inhibitor. AID 2776. hit rate 42% among 920;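 active = compounds whose fluorescence signal differed from control wells by over 3 SD, either direction, in both duplicate plates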
TRPC4 spec: selectivity of TRPC6 inhibitors: effect on mouse TRPC4; shares compounds with TRPC6 inhibitor; HEK293 TRPC4/mu-opioid, membrane potential fluorescence; activity change, negative = inhibition, % at 10 µM; hit rate 61% among 920;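 active = rise or fall in signal beyond 3 SD of buffer-only wells in both replicate plates, either sign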;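 also: integrated kinetic ratio of fluorescence range over baseline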
HEK293 MPD ctr 2-1: second counter-screen for TRPC6 inhibitors: parental HEK293 cells; parental HEK293 membrane potential dye fluorescence; maximal acetylcholine challenge after compound addition; signal change vs control, % at 10 µM; hit rate 31% among 920; shares compounds with TRPC6 inhibitor;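 active = membrane potential signal moving either way by over 3 SD of the maximum-effect control, in both duplicate plates, meaning non-specific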
HEK293 MPD ctr-1: parental HEK293 nonspecific activity of TRPC6 inhibitors | shares compounds with TRPC6 inhibitor | parental HEK293 membrane potential dye fluorescence | membrane potential signal change, % at 10 µM | hit rate 60% among 920;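 active = membrane potential signal shifting up or down by more than 3 SD of buffer-only wells, on both duplicate plates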
HEK293 MPD ctr-2: parental HEK293 nonspecific activity of TRPC6 modulators | shares compounds with TRPC6 inhibitor | membrane potential dye fluorescence | membrane potential signal change, % at 10 µM | hit rate 51% among 2,400 | AID 488924;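 active = membrane potential signal moves up or down beyond 5 SD from buffer-only wells, on both duplicate plates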
HEK293 MPD ctr 2-2: second counter-screen for TRPC6 modulators: effect in parental HEK293 cells. membrane potential dye fluorescence; after compound, maximal acetylcholine stimulation. hit rate 14% among 2,400. shares compounds with TRPC6 inhibitor. inhibition, % at 10 µM;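 active = membrane potential signal drops by more than 5 SD from the mean control signal, in both duplicate plates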;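 also: plate controls were acetylcholine ECmax control wells for no effect and buffer only wells for full effect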
TRPC4/MOR mod: selectivity of TRPC6 modulators against mouse TRPC4; shares compounds with TRPC6 inhibitor; HEK293 TRPC4/mu-opioid, membrane potential fluorescence; percent change from control (negative = decrease, positive = increase), % at 10 µM; hit rate 69% among 2,400; AID 488927;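 active = membrane potential signal moved up or down beyond 5 SD of buffer control wells, in both duplicate plates, actives on both sides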;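 also: plate controls were assay buffer wells for no effect and DAMGO maximal-effect wells for full effect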
TRPC4/MOR inh 2: mouse TRPC4 off-target activity of TRPC6 modulators, second screen | hit rate 55% among 2,400 | HEK293 TRPC4/mu-opioid, membrane potential dye fluorescence; stimulated with maximal-effect DAMGO | AID 488928 | inhibition, % at 10 µM | shares compounds with TRPC6 inhibitor;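 active = drop in membrane potential signal beyond 5 SD of the control wells in both duplicate plates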;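 also: TRPC4 counter screen for TRPC6 hits run under conditions tuned for TRPC6 not TRPC4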
TRPC6 inh conf: mouse TRPC6 inhibitor confirmation; hit rate 43% among 3,300; AID 488960; inhibition, % at 10 µM; HEK293-TRPC6, membrane potential dye, ACh-evoked depolarization; shares compounds with TRPC6 inhibitor;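 active = fluorescence ratio falls more than 5 SD below the full-stimulation control mean, in both duplicate runs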;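 also: integrated fluorescence ratio of peak minus minimum over baseline after agonist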
TRPC6 act conf: confirmation of mouse TRPC6 activators. shares compounds with TRPC6 inhibitor. HEK293-TRPC6 membrane potential dye fluorescence, FDSS. activation, % at 10 µM. hit rate 11% among 2,800. AID 488961;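 active = ratio signal rise beyond 5 SD above unstimulated control wells' mean, seen in both duplicate runs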;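 also: plate controls were buffer EC0 wells for no effect and acetylcholine ECmax response for full effect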
* hit, by the source's call; i = inactive; x = no result shown. In the library only some 2.9% were active in any assay of this set; here they are far more common.

SMILES	TRPC6 inhibitor	TRPC4 inh	TRPC4 potent	TRPC6 activator	Kir21 block	TRPC4 act	TRPC6 inh conf	TRPC6 act conf	others
Cn1c(CSCc2ccc(F)cc2)nnc1SCC(=O)Nc1cccc(C(=O)O)c1	i	i	i	i	-1.27	i	x	x
NCCNc1ccc(C(=O)N2c3ccccc3Sc3ccccc32)cc1[N+](=O)[O-]	-6.19*	i	i	i	-4.94*	i	54.5%*	i	HEK293 MPD ctr-2=i;HEK293 MPD ctr 2-2=i;TRPC4/MOR mod=-10.0%*;TRPC4/MOR inh 2=59.5%*
O=C(Cc1ccccc1)NCC(=O)OCc1cccc([N+](=O)[O-])c1	i	i	i	i	-2.21	i	x	x
Nc1ccc(Br)c2c1C(=O)c1ccccc1C2=O	i	i	i	i	0.15	i	x	x
CC1CN(c2ccc([N+](=O)[O-])c(NCCOc3ccccc3)c2)CCN1 (stereo not drawn)	-7.31*	i	i	i	-5.13*	i	i	i	TRPC4 spec 2=i;TRPC4 spec=-10.7%*;HEK293 MPD ctr 2-1=i;HEK293 MPD ctr-1=-142.5%*
COc1ccc(C2=NOC(Cn3nc(C(=O)NCC4CC4)cc3-c3ccccc3)C2)cc1 (stereo not drawn)	i	i	i	i	1.41	i	x	x
Cc1ccc(C)c(NC(=S)NC(C)C(c2ccccc2)N2CCN(C)CC2)c1 (stereo not drawn)	i	i	i	i	-2.04	i	x	x
CCOc1ccc(CCNC(=O)COC(=O)c2c(C)nn(-c3ccccc3)c2C)cc1OCC	i	i	i	i	0.19	i	x	x
COc1ccc(Cn2c(-c3ccc(C)cc3)c[n+]3ccccc23)cc1	-6.25*	i	i	i	-0.88	i	46.0%*	i	HEK293 MPD ctr-2=-232.0%*;HEK293 MPD ctr 2-2=i;TRPC4/MOR mod=-30.5%*;TRPC4/MOR inh 2=48.5%*
Cc1cc2c3c(ccc(C)c3n1)N=CN2c1ccccc1	-8.07*	i	i	i	-0.53	i	52.5%*	i	HEK293 MPD ctr-2=-240.0%*;HEK293 MPD ctr 2-2=77.0%*;TRPC4/MOR mod=-46.5%*;TRPC4/MOR inh 2=65.5%*
S=C(NCCc1ccccc1)N1CCN(C23CC4CC(CC(C4)C2)C3)CC1	i	i	i	i	-0.33	i	x	x
O=C(NC(=S)Nc1ccc(Cl)cc1)c1ccccc1	i	i	i	i	-0.89	i	x	x
Cc1cc2nc(SCC(=O)Nc3ccccc3C(=O)O)[nH]c2cc1C	i	i	i	i	-0.4	i	x	x
COc1ccc(S(=O)(=O)Nc2cccc(N(C)S(C)(=O)=O)c2)cc1Br	i	i	i	i	-1.01	i	x	x
COc1ccc(OCC(O)COc2ccc(OC)cc2)cc1	-6.37*	i	i	i	0.77	i	66.0%*	x	HEK293 MPD ctr-2=i;HEK293 MPD ctr 2-2=i;TRPC4/MOR mod=i;TRPC4/MOR inh 2=i
CCOC(=O)CN1C(=O)N[C@@H](c2cccs2)C(C(=O)OC)=C1C	i	i	i	i	-0.62	i	x	x
Cc1cc(/C=C2\SC(=S)NC2=O)c(C)n1-c1ccccc1	i	i	i	i	1.43	i	x	x
CC(=O)c1sc(N/N=C\c2c(O)ccc3ccccc23)nc1C	i	i	i	i	0.99	i	x	x
CCOc1ccccc1NC(=O)c1cnc(NS(=O)(=O)c2ccccc2)nc1	i	i	i	i	-0.58	i	x	x
CCN(CC)CCN(C(=O)Cn1nnc(-c2ccc(C)o2)n1)C(C(=O)NC(C)(C)C)c1cccs1 (stereo not drawn)	i	i	i	17.9*	0.59	i	i	241.5%*	HEK293 MPD ctr-2=487.5%*;HEK293 MPD ctr 2-2=i;TRPC4/MOR mod=112.0%*;TRPC4/MOR inh 2=32.5%*
CCOc1ccc2nc(C)cc(Nc3ccc4c(c3)OCCO4)c2c1	-9.84*	i	i	i	-2.11	i	i	i	TRPC4 spec 2=i;TRPC4 spec=-13.3%*;HEK293 MPD ctr 2-1=i;HEK293 MPD ctr-1=-178.5%*
COc1ccc(-n2c(-c3ccc(Br)cc3)c[n+]3c2CCC3)cc1	-7.17*	i	i	i	-0.7	i	60.5%*	i	TRPC4 spec 2=76.5%*;TRPC4 spec=i;HEK293 MPD ctr 2-1=-75.0%*;HEK293 MPD ctr-1=-192.0%*
CNC(=O)c1cc(NC(=O)CCn2nc(-c3ccc(C)cc3)c3ccccc3c2=O)ccc1OC	i	i	i	i	0.32	i	x	x
COc1cccc(OCC(O)CN2CCN(CCN3C(=O)c4cccc5cccc(c45)C3=O)CC2)c1 (stereo not drawn)	-5.77*	i	i	i	-1.21	i	54.0%*	i	HEK293 MPD ctr-2=i;HEK293 MPD ctr 2-2=i;TRPC4/MOR mod=i;TRPC4/MOR inh 2=71.0%*
CCOC(=O)c1c[nH]c2c(Cl)ccc(Cl)c2c1=O	-6.06*	i	i	i	2.08	i	i	i	HEK293 MPD ctr-2=-324.5%*;HEK293 MPD ctr 2-2=i;TRPC4/MOR mod=-39.0%*;TRPC4/MOR inh 2=43.0%*
Clc1nc(-c2ccccc2)c2ccccc2n1	i	i	i	i	-0.03	i	x	x

Source: PubChem (Johns Hopkins Ion Channel Center)
